Drawing on ChEMBL document CHEMBL1149114, “Countering cooperative effects in protease inhibitors using constrained beta-strand-mimicking templates in focused combinatorial libraries” (J Med Chem, 2004), this text covers Ki for 25 molecules.

Molecules are shown by their SMILES.

In one test the target is T1, Human immunodeficiency virus type 1 protease (Human immunodeficiency virus 1, UniProt Q72874). Description: (§1) Tested for inhibition of synthetic HIV-1 protease by using fluorometric assay. The essentials: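 Synthetic HIV-1 PR (SF2 isolate; C67B, C95B, Q7K, L33I mutations, B = L-α-aminobutyric acid) solubilized in 6 M Gu·HCl, refolded 60 min in phosphate pH 7.0/glycerol/BSA buffer. Continuous fluorimetric assay with 50 μM Abz-Thr-Ile-Nle-Phe(p-NO2)-Gln-Arg-NH2 in MES pH 6.5, 100 mM NaCl, 10% glycerol, I = 0.1 M, 37 °C, varying inhibitor. Ki from Dixon or Henderson plots; Km from Hanes plot.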
As usually defined, the Ki is the equilibrium dissociation constant of an inhibitor or competing ligand from its target. Read a low Ki as tighter binding. `CC[C@@H](C)[C@@H]1NC(=O)[C@@H](NC[C@@H](O)[C@H](Cc2ccccc2)NC(=O)[C@H](C(C)C)N2CCCC2=O)Cc2ccc(cc2)OCCCNC1=O` displayed a Ki of 1 nM. As to `CC[C@@H](C)[C@@H]1NC(=O)[C@@H](NC[C@@H](O)[C@H](Cc2ccccc2)NC(=O)[C@@H](NC(=O)[C@H](CC(C)C)NC(C)=O)C(C)C)Cc2ccc(cc2)OCCCNC1=O`, affinity was put at a Ki of 0.6 nM.

`CC[C@@H](C)[C@@H]1NC(=O)[C@@H](NC[C@@H](O)[C@@H]2Cc3ccc(cc3)OCCCCC(=O)N[C@@H](C(C)C)C(=O)N2)Cc2ccc(cc2)OCCCNC1=O` came in with a Ki of 5 nM.

Consider `CC[C@@H](C)[C@@H]1NC(=O)[C@@H](NC[C@H](Cc2ccccc2)NC(=O)OC(C)(C)C)Cc2ccc(cc2)OCCCNC1=O`, for which affinity was put at a Ki of 44 nM. Take `CC[C@@H](C)[C@@H]1NC(=O)[C@@H](NC[C@@H](O)[C@H](Cc2ccccc2)NC(=O)OC(C)(C)C)Cc2ccc(cc2)OCCCNC1=O`: the affinity corresponds to a Ki of 4 nM. Molecule `CC[C@@H](C)[C@@H]1NC(=O)[C@@H](NC[C@@H](O)[C@H](Cc2ccccc2)NC(=O)OC2CCOC2)Cc2ccc(cc2)OCCCNC1=O` (stereo not given in full) gave a Ki of 4 nM. As for `CC[C@@H](C)[C@@H]1NC(=O)[C@@H](NC[C@@H](O)[C@H](Cc2ccccc2)NC(=O)c2cccc(C)c2)Cc2ccc(cc2)OCCCNC1=O`, the Ki stood at 15 nM. Same read-out and setting: then `CC(C)CCN(C[C@@H](O)[C@@H]1Cc2ccc(cc2)OCCCCC(=O)N[C@@H](C(C)C)C(=O)N1)S(=O)(=O)c1ccccc1`, with 0.4 nM; and `CC(C)CCN(C[C@@H](O)[C@@H]1Cc2ccc(cc2)OCCCCCC(=O)N[C@@H](C(C)C)C(=O)N1)S(=O)(=O)c1ccccc1`, with 1.6 nM; and `CC[C@H](C)[C@H](NC(=O)[C@@H](NC(=O)[C@@H]1CCCN1)C(C)C)C(=O)NCC(O)C1Cc2ccc(cc2)OCCCC(=O)NC(CC(N)=O)C(=O)N1` (stereo not given in full), with 12 nM. On to `CC(C)(C)N(CC(O)C1Cc2ccc(cc2)OCCCC(=O)NC(CC(N)=O)C(=O)N1)C(=O)C1CCCCN1` (stereo not given), for which the Ki stood at 12 nM. In turn, `CC(C)CCN(C[C@@H](O)[C@@H]1Cc2ccc(cc2)OCCCC(=O)N[C@@H](C(N)=O)C(=O)N1)S(=O)(=O)c1ccccc1` registered a Ki of 1 nM.

A further test concerns the target T1, Human immunodeficiency virus type 1 protease. Described as §1.
Consider `CC(C)[C@@H]1NC(=O)CCCCCOc2ccc(cc2)C[C@@H]([C@H](O)CN(C2CCCC2)S(=O)(=O)c2ccc(N)cc2)NC1=O`, for which the Ki stood at 3 nM. As for `CC(C)CCN(C[C@@H](O)[C@@H]1Cc2ccc(cc2)OCCCCCC(=O)N[C@@H](C(C)C)C(=O)N1)NC(=O)NCc1ccccc1`, the Ki was 314 nM. For `CCCCCCN(C[C@@H](O)[C@@H]1Cc2ccc(cc2)OCCCCCC(=O)N[C@@H](C(C)C)C(=O)N1)S(=O)(=O)c1ccc(N)cc1`, the Ki worked out at 14 nM. In turn, `CCC(C)N(C[C@@H](O)[C@@H]1Cc2ccc(cc2)OCCCCCC(=O)N[C@@H](C(C)C)C(=O)N1)S(=O)(=O)c1ccc(N)cc1` (stereo not given in full) returned a Ki of 2 nM. `CC(C)CCN(C[C@@H](O)[C@@H]1Cc2ccc(cc2)OCCCCCC(=O)N[C@@H](C(C)C)C(=O)N1)NC(=O)NC1CCCCC1` gave an inhibition constant (Ki) of 207 nM. In turn, `CC(C)CCN(C[C@@H](O)[C@@H]1Cc2ccc(cc2)OCCCCCC(=O)N[C@@H](C(C)C)C(=O)N1)S(=O)(=O)c1ccc2ccccc2c1` showed a Ki of 1 nM. `CC(C)CCN(C[C@@H](O)[C@@H]1Cc2ccc(cc2)OCCCCCC(=O)N[C@@H](C(C)C)C(=O)N1)S(=O)(=O)c1c(C(C)C)cc(C(C)C)cc1C(C)C` gave an inhibitory constant (Ki) of 4700 nM.

Molecule `CC(C)[C@@H]1NC(=O)CCCCCOc2ccc(cc2)C[C@@H]([C@H](O)CN(CCCCCC(=O)O)S(=O)(=O)c2ccc(N)cc2)NC1=O` registered a Ki of 60 nM. For `CC(C)[C@@H]1NC(=O)CCCCCOc2ccc(cc2)C[C@@H]([C@H](O)CN(CCc2ccccc2)S(=O)(=O)c2ccc(N)cc2)NC1=O`, the affinity corresponds to a Ki of 8 nM.

Consider `CC(=O)Nc1ccc(S(=O)(=O)N(CCC(C)C)C[C@@H](O)[C@@H]2Cc3ccc(cc3)OCCCCCC(=O)N[C@@H](C(C)C)C(=O)N2)cc1`, for which the inhibition constant (Ki) is 10 nM. In turn, `COc1ccc(CCN(C[C@@H](O)[C@@H]2Cc3ccc(cc3)OCCCCCC(=O)N[C@@H](C(C)C)C(=O)N2)S(=O)(=O)c2ccc(N)cc2)cc1` showed a Ki of 3 nM. `CC(C)CCN(C[C@@H](O)[C@@H]1Cc2ccc(cc2)OCCCCCC(=O)N[C@@H](C(C)C)C(=O)N1)S(=O)(=O)c1cccc([N+](=O)[O-])c1` returned a Ki of 145 nM. The molecule `CC(C)CCN(C[C@@H](O)[C@@H]1Cc2ccc(cc2)OCCCCCC(=O)N[C@@H](C(C)C)C(=O)N1)S(=O)(=O)c1cccc2cccnc12` had a Ki of 295 nM.
